According to ChEMBL document CHEMBL3632567, “Selective Allosteric Antagonists for the G Protein-Coupled Receptor GPRC6A Based on the 2-Phenylindole Privileged Structure Scaffold” (J Med Chem, 2015):

How the values were obtained:
[1] = target: T1, G-protein coupled receptor family C group 6 member A (Mus musculus, UniProt Q8K4Z6); experiment: Antagonist activity at mouse GPRC6A receptor expressed in HEK293 cells assessed as inhibition of L-ornithine-induced inositol monophosphate accumulation after 1 hr by FRET assay; assay type: functional, cell-based
T1 sequence (Q8K4Z6 whole entry): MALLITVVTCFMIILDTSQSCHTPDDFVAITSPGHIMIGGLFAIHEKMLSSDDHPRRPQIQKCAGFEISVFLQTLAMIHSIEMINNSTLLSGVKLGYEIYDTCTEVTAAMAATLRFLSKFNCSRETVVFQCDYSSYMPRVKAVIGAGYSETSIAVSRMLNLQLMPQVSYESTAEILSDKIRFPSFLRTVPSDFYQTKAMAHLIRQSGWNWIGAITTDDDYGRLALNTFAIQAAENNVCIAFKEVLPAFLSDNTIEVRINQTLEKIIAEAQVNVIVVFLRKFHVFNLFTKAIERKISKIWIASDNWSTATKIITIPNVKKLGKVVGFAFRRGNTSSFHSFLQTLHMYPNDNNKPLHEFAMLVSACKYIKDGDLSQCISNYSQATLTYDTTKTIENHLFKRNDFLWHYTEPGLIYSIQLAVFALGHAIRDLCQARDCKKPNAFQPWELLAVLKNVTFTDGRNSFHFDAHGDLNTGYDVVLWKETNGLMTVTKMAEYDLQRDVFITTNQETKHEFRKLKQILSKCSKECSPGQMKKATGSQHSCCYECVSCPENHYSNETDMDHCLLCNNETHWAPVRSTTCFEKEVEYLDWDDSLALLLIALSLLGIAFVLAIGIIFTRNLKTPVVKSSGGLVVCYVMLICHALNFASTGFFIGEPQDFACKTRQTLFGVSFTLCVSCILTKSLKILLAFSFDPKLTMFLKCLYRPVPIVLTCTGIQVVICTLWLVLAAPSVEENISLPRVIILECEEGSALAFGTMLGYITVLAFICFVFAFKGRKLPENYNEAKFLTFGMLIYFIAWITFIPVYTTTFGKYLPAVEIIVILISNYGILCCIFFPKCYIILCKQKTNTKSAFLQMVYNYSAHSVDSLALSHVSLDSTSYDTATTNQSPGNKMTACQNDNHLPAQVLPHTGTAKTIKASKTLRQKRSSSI
Summary of the method: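 HEK-293T cells transiently co-transfected (Lipofectamine 2000, 48 h before assay) with mouse GPRC6A and Gq(G66D), 1:1, 12,500 cells/well on poly-D-lysine. Cells washed twice in HBSS/HEPES/BSA pH 7.4, then 1 h at 37 °C with compounds (up to 400 µM, 2% DMSO final) plus 500 µM L-ornithine in LiCl Ligand Buffer. IP1 read by HTRF; curves triplicate, ≥3 experiments; relative potency = IC50(reference)/IC50 × 100.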

[2] = target: T2, G-protein coupled receptor family C group 6 member A (Mus musculus) (UniProt Q8K4Z6); experiment: Relative antagonist potency at mouse GPRC6A receptor expressed in HEK293 cells assessed as L-ornithine-induced inositol monophosphate accumulation after 1 hr by FRET assay relative to 2-[methyl-(2-morpholino-2-oxo-ethyl)amino]-1-(2-phenyl-1H-indol-3-yl)ethanone
T2 sequence (whole entry): T1 sequence (Q8K4Z6 whole entry)

[3] = target: T3, Extracellular calcium-sensing receptor (Rattus norvegicus, UniProt P48442); experiment: Antagonist activity at rat CaSR expressed in HEK293 cells assessed as inhibition of Ca2+-induced inositol monophosphate accumulation after 30 min by FRET assay
T3 sequence (P48442 whole entry): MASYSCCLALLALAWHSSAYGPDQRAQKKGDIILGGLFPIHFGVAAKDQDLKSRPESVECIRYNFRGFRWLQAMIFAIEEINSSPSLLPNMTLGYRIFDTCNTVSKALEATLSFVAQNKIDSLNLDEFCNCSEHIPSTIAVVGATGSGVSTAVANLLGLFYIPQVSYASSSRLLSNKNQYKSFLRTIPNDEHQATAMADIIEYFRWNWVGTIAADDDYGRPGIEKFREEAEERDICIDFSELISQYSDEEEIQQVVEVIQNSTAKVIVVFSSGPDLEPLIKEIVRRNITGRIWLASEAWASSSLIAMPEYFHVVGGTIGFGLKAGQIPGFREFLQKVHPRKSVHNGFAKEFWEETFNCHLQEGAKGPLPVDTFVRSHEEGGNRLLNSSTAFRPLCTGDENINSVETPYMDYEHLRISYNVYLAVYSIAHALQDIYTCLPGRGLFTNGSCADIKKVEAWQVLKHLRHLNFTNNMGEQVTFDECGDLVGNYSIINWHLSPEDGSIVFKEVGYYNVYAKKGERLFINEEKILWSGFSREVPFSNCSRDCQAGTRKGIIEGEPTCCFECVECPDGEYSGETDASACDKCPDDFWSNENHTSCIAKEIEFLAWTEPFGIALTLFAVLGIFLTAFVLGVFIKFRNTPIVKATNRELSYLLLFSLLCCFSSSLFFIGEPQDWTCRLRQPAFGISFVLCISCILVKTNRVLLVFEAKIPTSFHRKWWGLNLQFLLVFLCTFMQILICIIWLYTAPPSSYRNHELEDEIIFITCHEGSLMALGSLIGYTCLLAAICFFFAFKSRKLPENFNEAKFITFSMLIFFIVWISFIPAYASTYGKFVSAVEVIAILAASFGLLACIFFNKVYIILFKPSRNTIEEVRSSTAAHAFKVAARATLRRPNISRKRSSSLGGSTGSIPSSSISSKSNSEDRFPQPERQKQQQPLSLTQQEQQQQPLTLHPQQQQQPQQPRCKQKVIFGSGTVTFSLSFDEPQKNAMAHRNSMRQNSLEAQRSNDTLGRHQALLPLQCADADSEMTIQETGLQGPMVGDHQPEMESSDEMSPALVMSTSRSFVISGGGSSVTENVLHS

[4] = target: T4, 5-hydroxytryptamine receptor 2C (Homo sapiens, UniProt P28335); experiment: Antagonist activity at human 5HT2C receptor expressed in HEK293 cells assessed as inhibition of serotonin-induced inositol monophosphate accumulation after 1 hr by FRET assay; assay type: functional, cell-based
T4 sequence (P28335 whole entry): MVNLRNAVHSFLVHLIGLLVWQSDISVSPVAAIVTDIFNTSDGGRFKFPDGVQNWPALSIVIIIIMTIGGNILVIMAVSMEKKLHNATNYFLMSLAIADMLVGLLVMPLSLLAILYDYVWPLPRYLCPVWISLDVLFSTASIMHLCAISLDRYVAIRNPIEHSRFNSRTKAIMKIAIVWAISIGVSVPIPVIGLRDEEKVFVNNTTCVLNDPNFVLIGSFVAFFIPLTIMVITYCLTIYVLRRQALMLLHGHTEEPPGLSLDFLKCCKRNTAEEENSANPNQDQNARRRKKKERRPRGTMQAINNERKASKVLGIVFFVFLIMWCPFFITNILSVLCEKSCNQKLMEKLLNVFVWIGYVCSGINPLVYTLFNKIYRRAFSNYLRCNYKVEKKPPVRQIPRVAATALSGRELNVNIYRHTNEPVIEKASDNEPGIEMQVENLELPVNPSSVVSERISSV
Summary of the method: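 HEK-293T cells transiently transfected with human 5-HT2C (0.25 µg DNA/well), seeded 12,500/well 48 h before assay. After two HBSS/HEPES/BSA pH 7.4 washes, compounds in 2% DMSO final with 1 µM serotonin in Ligand Buffer (1 mM CaCl2, 1 mM MgCl2, LiCl, pH 7.4) applied 1 h at 37 °C. Lysate IP1 measured by HTRF (665/615 nm ratio vs standard); pIC50 by nonlinear regression, triplicate, ≥3 experiments.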

[5] = target: Metabotropic glutamate receptor 5 (Rattus norvegicus, UniProt P31424); experiment: Antagonist activity at rat mGluR5 expressed in CHO cells assessed as inhibition of L-glutamate-induced inositol monophosphate accumulation after 1 hr by FRET assay; assay type: functional, cell-based
Metabotropic glutamate receptor 5, sequence (P31424 whole entry): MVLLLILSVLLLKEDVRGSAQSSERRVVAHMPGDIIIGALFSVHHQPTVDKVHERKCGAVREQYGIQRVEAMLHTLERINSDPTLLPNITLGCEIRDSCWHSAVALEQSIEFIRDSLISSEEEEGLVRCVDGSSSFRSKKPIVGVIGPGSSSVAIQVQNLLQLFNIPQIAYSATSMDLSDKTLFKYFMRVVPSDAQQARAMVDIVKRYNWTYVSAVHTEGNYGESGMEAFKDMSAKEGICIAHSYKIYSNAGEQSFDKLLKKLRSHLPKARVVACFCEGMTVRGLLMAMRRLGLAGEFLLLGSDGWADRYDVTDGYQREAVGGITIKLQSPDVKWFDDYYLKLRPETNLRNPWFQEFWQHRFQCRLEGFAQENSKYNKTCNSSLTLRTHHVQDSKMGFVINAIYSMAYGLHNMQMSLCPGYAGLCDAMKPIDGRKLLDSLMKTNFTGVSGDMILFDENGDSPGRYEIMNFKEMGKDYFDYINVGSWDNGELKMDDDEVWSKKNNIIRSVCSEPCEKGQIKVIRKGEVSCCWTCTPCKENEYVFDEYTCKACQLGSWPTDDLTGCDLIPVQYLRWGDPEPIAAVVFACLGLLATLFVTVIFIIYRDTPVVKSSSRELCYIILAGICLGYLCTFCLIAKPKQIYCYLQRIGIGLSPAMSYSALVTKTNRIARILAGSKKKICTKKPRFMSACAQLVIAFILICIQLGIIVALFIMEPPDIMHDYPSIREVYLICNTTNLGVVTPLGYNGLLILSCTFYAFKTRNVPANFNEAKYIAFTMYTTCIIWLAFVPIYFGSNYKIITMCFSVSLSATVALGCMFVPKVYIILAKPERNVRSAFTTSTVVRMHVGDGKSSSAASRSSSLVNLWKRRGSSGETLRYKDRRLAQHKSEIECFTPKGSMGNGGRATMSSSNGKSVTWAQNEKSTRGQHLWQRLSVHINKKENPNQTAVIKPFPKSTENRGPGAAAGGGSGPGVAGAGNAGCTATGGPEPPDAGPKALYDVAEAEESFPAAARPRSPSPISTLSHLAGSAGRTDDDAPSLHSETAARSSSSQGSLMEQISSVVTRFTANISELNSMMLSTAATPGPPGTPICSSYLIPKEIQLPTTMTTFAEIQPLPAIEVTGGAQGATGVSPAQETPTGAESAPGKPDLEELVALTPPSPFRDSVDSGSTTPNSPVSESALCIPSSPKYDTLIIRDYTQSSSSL
Summary of the method: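 CHO cells stably expressing rat mGluR5, kept in DMEM with 10% dialyzed FBS and 1% L-proline, 37 °C, 5% CO2. After two washes in HBSS/HEPES/BSA pH 7.4, cells were stimulated 1 h at 37 °C with 100 µM L-glutamate and compounds (2% DMSO final) in LiCl Ligand Buffer. IP1 accumulation by HTRF; triplicate curves, ≥3 experiments.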

[6] = target: Muscarinic acetylcholine receptor M3 (Homo sapiens, UniProt P20309); experiment: Antagonist activity at human muscarinic M3 receptor expressed in HEK293 cells assessed as inhibition of carbachol-induced inositol monophosphate accumulation after 1 hr by FRET assay; assay type: functional, cell-based
Muscarinic acetylcholine receptor M3, sequence (P20309 whole entry): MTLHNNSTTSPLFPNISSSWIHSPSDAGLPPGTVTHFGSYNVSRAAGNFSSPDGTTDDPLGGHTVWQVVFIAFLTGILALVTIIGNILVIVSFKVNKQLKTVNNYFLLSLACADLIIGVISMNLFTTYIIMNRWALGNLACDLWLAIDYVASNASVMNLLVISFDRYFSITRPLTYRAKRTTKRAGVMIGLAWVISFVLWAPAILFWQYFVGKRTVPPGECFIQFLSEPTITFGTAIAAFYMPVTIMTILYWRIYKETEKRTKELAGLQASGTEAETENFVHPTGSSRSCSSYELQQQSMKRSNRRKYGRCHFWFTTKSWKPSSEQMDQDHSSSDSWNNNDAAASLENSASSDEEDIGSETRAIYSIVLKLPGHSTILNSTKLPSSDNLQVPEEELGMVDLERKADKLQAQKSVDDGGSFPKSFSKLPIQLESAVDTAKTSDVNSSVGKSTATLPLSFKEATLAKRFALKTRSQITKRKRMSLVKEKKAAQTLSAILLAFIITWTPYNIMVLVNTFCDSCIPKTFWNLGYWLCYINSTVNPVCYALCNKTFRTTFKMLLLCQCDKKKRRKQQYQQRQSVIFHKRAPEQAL
Summary of the method: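 HEK-293T cells transfected with empty pCIneo to use their native human M3 receptors, 12,500/well, assayed 48 h later. After two HBSS/HEPES/BSA pH 7.4 washes, cells were stimulated 1 h at 37 °C with 1 mM carbachol plus compounds (2% DMSO final) in LiCl-containing Ligand Buffer. IP1 quantified by HTRF against standard; triplicate curves, at least three experiments.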

CN(CC(=O)c1c(-c2ccc(F)cc2)[nH]c2ccccc12)CC(=O)N1CCOCC1
IC50 [1]: 21.3 µM
Relative potency [2]: 103

CN(CC(=O)c1c(CO)[nH]c2ccccc12)CC(=O)N1CCOCC1
IC50 [1]: > 400 µM
Relative potency [2]: < 6

CN(CC(=O)c1c(-c2ccco2)[nH]c2ccccc12)CC(=O)N1CCOCC1
IC50 [1]: 248 µM
Relative potency [2]: 9

CN(CC(=O)c1c(-c2ccccc2)[nH]c2ccc(F)cc12)CC(=O)N1CCOCC1
IC50 [1]: 39.8 µM
Relative potency [2]: 55

COc1ccc2[nH]c(-c3ccccc3)c(C(=O)CN(C)CC(=O)N3CCOCC3)c2c1
IC50 [1]: 66.1 µM
Relative potency [2]: 33

CN(CC(=O)c1c(-c2ccccc2)[nH]c2ccc(CC(=O)N(C)C)cc12)CC(=O)N1CCOCC1
IC50 [1]: > 400 µM
Relative potency [2]: < 6

CN(CC(=O)c1c[nH]c2ccccc12)CC(=O)N1CCOCC1
IC50 [1]: > 400 µM
Relative potency [2]: < 6

COc1ccc(-c2[nH]c3ccccc3c2C(=O)CN(C)CC(=O)N2CCOCC2)cc1
IC50 [3]: 56.2 µM
IC50 [4]: 51.3 µM
IC50 [5]: 41.7 µM
IC50 [1]: 9.33 µM
IC50 [6]: 4.17 µM

CN(CC(=O)c1c(-c2ccccc2)[nH]c2ccccc12)CC(=O)N1CCCC1
IC50 [1]: 57.3 µM
Relative potency [2]: 38

CN(CC(=O)N1CCOCC1)CC(O)c1c(-c2ccccc2)[nH]c2ccccc12 (centres undefined)
IC50 [1]: > 400 µM
Relative potency [2]: < 6

CN(CC(=O)c1c(-c2ccccc2)[nH]c2ccccc12)CC(=O)N1CCOCC1
IC50 [3]: 316 µM
IC50 [4]: 214 µM
IC50 [5]: 224 µM
IC50 [1]: 21.9 µM
IC50 [6]: 27.5 µM

CN(CCN1CCOCC1)CC(=O)c1c(-c2ccccc2)[nH]c2ccccc12
IC50 [3]: 347 µM
IC50 [4]: 269 µM
IC50 [5]: 269 µM
IC50 [1]: 6.17 µM
IC50 [6]: 58 µM

O=C(CNCC(=O)N1CCOCC1)c1c(-c2ccccc2)[nH]c2ccccc12
IC50 [1]: 256 µM
Relative potency [2]: 9

CN(CC(=O)N1CCOCC1)C(=O)c1c(-c2ccccc2)[nH]c2ccccc12
IC50 [1]: > 400 µM
Relative potency [2]: < 6

O=C(CN1CCCC(C(=O)N2CCOCC2)C1)c1c(-c2ccccc2)[nH]c2ccccc12 (centres undefined)
IC50 [3]: 240 µM
IC50 [4]: 209 µM
IC50 [5]: 263 µM
IC50 [1]: 5.5 µM
IC50 [6]: 51.3 µM

CN(CCc1c(-c2ccccc2)[nH]c2ccccc12)CC(=O)N1CCOCC1
IC50 [1]: 132 µM
Relative potency [2]: 17
